From ChEMBL document CHEMBL1828517, “Synthesis, evaluation and application of polycyclic fluorescent analogues as N-methyl-D-aspartate receptor and voltage gated calcium channel ligands” (Eur J Med Chem, 2011)
Activity calls are given as the source filed them. The calls are words filed in the database; no cut-off is given here.

Assays:
[1] = Antagonist activity at voltage gated calcium channel in Sprague-Dawley rat striatal synaptoneurosomes assessed as inhibition of KCl-induced calcium flux at 100 uM by spectrofluorimetric analysis relative to control; assay type: functional
Procedure, shortened: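 Rat synaptoneurosomes loaded with Fura-2 AM (5 μM final, 10 min, 37 °C) in Krebs-HEPES pH 7.4. Compounds at 100 μM (0.1% DMSO) are preincubated 5 min at 37 °C. Depolarization is done at 10 s with KCl (140 mM) solution. Baseline is subtracted from peak fluorescence, the KCl-induced rise is taken as 100%, and inhibition is expressed relative to it.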

[2] = tested on: Glutamate NMDA receptor (Rattus norvegicus); experiment: Antagonist activity at NMDA receptor in Sprague-Dawley rat striatal synaptoneurosomes assessed as inhibition of NMDA/glycine-induced calcium flux at 100 uM by spectrofluorimetric analysis relative to control
[3] = molecular target: T1, Glutamate NMDA receptor (Rattus norvegicus) (UniProt P35439+Q00959+Q00960+Q00961+Q62645+Q8VHN2+Q9R1M7); experiment: Antagonist activity at NMDA receptor in Sprague-Dawley rat striatal synaptoneurosomes assessed as inhibition of NMDA/glycine-induced calcium flux at 100 uM by spectrofluorimetric analysis relative to control; assay type: functional
Procedure, shortened: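 Male Sprague-Dawley rat brain synaptoneurosomes are loaded with Mag-Fura-2/Fura-2 AM (5 μM final) for 10 min at 37 °C and resuspended in Krebs-HEPES pH 7.4. Compounds at 100 μM (0.1% DMSO final) are preincubated 5 min at 37 °C. NMDA (100 μM) plus glycine (100 μM) is added at 10 s and ratiometric fluorescence is read. Results are % of the DMSO control, 3 preparations × 3 determinations.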

[4] = molecular target: T1, Glutamate NMDA receptor (Rattus norvegicus); experiment: Binding affinity to NMDA receptor in Sprague-Dawley rat striatal synaptoneurosomes at 100 uM after 30 mins by competition binding assay in presence of NGP1-01; assay type: protein-complex assay
Procedure, shortened: (§1)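 Unloaded rat synaptoneurosomes (0.6 mg/ml) are resuspended in Krebs-HEPES at 37 °C and given the fluorescent ligand (100 μM) alone or with a competitor at 100 μM (DMSO <0.1%). NMDA (100 μM) plus glycine (100 μM) is added, followed by 30 min at 37 °C. The pellet is washed and resuspended, and fluorescence is read at 324/455 nm. Results are % of ligand-alone intensity; n = 9.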

[5] = molecular target: T1, Glutamate NMDA receptor (Rattus norvegicus); experiment: Binding affinity to NMDA receptor in Sprague-Dawley rat striatal synaptoneurosomes at 100 uM after 30 mins by competition binding assay in presence of MK-801; assay type: protein-complex assay; procedure, shortened: as §1
[6] = molecular target: Glutamate NMDA receptor; experiment: Antagonist activity at NMDA receptor in Sprague-Dawley rat striatal synaptoneurosomes assessed as inhibition of NMDA/glycine-induced calcium flux by spectrofluorimetric analysis; assay type: functional
Procedure, shortened: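 Fura-2 AM-loaded rat synaptoneurosomes in Krebs-HEPES pH 7.4 at 37 °C. Compound is preincubated 5 min at log-spaced concentrations. Calcium influx is triggered with NMDA (100 μM) plus glycine (100 μM) and measured by ratiometric spectrofluorimetry. The concentration-response is fitted to a four-parameter logistic equation; 3 preparations × 3 determinations.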

[7] = molecular target: T1, Glutamate NMDA receptor (Rattus norvegicus); experiment: Binding affinity to NMDA receptor in Sprague-Dawley rat striatal synaptoneurosomes at 100 uM after 30 mins by competition binding assay in presence of amantadine; assay type: protein-complex assay; procedure, shortened: as §1

Compound | inhibition (INH) [1] [%] | inhibition (INH) [2] [%] | inhibition [3] | inhibition [4] | inhibition [5] | IC50 [6] [nM] | inhibition [7]
CNc1ccccc1C(=O)NCCCNC12CC3CC(CC(C3)C1)C2 | 87.91 | 88.02 | 12% |  |  |  | 
O=C(NCCCNC12CC3CC(CC(C3)C1)C2)c1cc2ccccc2oc1=O | 67.99 | 86.77 | 13.2% |  |  |  | 
N#CCCNC12CC3CC(CC(C3)C1)C2 |  |  | 19.3% |  |  |  | 
CNc1ccccc1C(=O)NC12CC3CC(CC(C3)C1)C2 |  |  | inactive |  |  |  | 
O=[N+]([O-])c1ccc(NC23CC4CC(CC(C4)C2)C3)c([N+](=O)[O-])c1 |  |  | 19.2% |  |  |  | 
O=[N+]([O-])c1ccc(NCCCNC23CC4CC(CC(C4)C2)C3)c([N+](=O)[O-])c1 | 88.5 | 76.59 | 23.4% |  |  |  | 
O=C(NC12CC3CC(CC(C3)C1)C2)c1n[nH]c2ccccc12 |  | 83.7 | 16% |  |  |  | 
N#Cc1c2ccccc2cn1CCCNC12CC3CC(CC(C3)C1)C2 | 45.92 | 86.41 | 13.6% |  |  |  | 
CNc1ccccc1C(=O)OC12C3C4CC5C6C4C1C6C1(OCCCN12)C53 (configuration not stated) | 84.79 | 86.41 | 12% |  |  |  | 
CN(C)c1cccc2c(S(=O)(=O)NCCCNC34CC5CC(CC(C5)C3)C4)cccc12 | 36.74 | 62.97 | 37% | inactive | inactive | 270 | inactive
CN(C)c1cccc2c(S(=O)(=O)NC34CC5CC(CC(C5)C3)C4)cccc12 |  |  | 21.9% |  |  |  | 
O=C(NCCCNC12CC3CC(CC(C3)C1)C2)c1n[nH]c2ccccc12 | 86.91 | 95.19 | inactive |  |  |  | 
NCCCNC12CC3CC(CC(C3)C1)C2 | 89.3 | 91 | 9.01% |  |  |  | 
OC12C3C4CC5C6C4C1C6C1(OCCCN21)C53 (configuration not stated) | 87.24 | 77.29 | 22.7% |  |  |  | 
O=C(NC12CC3CC(CC(C3)C1)C2)c1cc2ccccc2oc1=O |  |  | 20.3% |  |  |  | 
O=C(OC12C3C4CC5C6C4C1C6C1(OCCCN12)C53)c1n[nH]c2ccccc12 (configuration not stated) | 83.62 | 77.89 | 13.6% |  |  |  | 
N#Cc1c2ccccc2cn1C12CC3CC(CC(C3)C1)C2 |  |  | 16% |  |  |  | 
